{
  "source": "ChEMBL document CHEMBL4177753",
  "about": "“Structural Modification of Natural Product Ganomycin I Leading to Discovery of a α-Glucosidase and HMG-CoA Reductase Dual Inhibitor Improving Obesity and Metabolic Dysfunction in Vivo” (J Med Chem, 2018)",
  "key": {"[1]": {"assay": "Inhibition of rat small intestinal mucosal alpha-glucosidase using p-nitrophenyl-alpha-D-glucopyranoside as substrate by HPLC method", "summary_of_the_method": "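Rat intestinal α-glucosidase; after incubation the product 4-nitrophenol is quantified at once by HPLC (gradient from 20% acetonitrile in water with 0.1‰ TFA to 100% acetonitrile over 10 min). Each concentration run 3 times in parallel; % inhibition from peak areas versus control minus control blank; IC50 from the concentration series.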"}, "[2]": {"assay": "Chemical stability of the compound at 0.4 mg/ml at room temperature after 3 weeks by HPLC method", "type": "physicochemical", "settings": "504 h"}, "Mus musculus [3]": {"system": "Mus musculus", "assay": "Toxicity in C57BL/6J mouse assessed as effect on plasma AST levels at 30 mg/kg administered daily via oral gavage for 3 months", "type": "organism-based", "settings": "in vivo", "summary_of_the_method": "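Long-term safety study in C57BL/6J mice, 20 male and 20 female, sorted by gender, blood glucose and body weight into four groups (n = 10 each). Treated groups of each sex got 30.0 mg/kg daily by oral gavage in soybean vehicle. Vehicle groups got an equal volume of soybean. Dosing ran three months, with behavior, survival, body weight, blood glucose, liver function and organ coefficients recorded.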"}, "[4]": {"assay": "AUC (0 to t) in Sprague-Dawley rat at 2 mg/kg, po", "type": "ADME, organism-based", "settings": "in vivo", "summary_of_the_method": "(§1)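 Male Sprague-Dawley rats (n = 6, 0.21–0.23 kg), single oral dose 2.0 mg/kg. Orbital blood sampled 0–16 h into heparinized tubes. Plasma was protein-precipitated with methanol, with internal standard added. Quantified by UPLC-ESI(+)-QTOF-MS in SIM mode on a C18 column with a methanol/0.3% formic acid water gradient. Linear range 0.54–107 ng/ml.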"}, "[5]": {"assay": "AUC (0 to infinity) in Sprague-Dawley rat at 2 mg/kg, po", "type": "ADME, organism-based", "design": "dose 2 mg/kg, route oral, time infinity", "settings": "in vivo", "summary_of_the_method": "as §1"}, "Mus musculus [6]": {"system": "Mus musculus", "assay": "Antiobesity activity in ob/ob mouse assessed as reduction in weight gain at 3 mg/kg administered daily via oral gavage for 31 days relative to vehicle-treated control", "type": "functional", "design": "scale not given: the % may be the effect or the level left", "summary_of_the_method": "(§2)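 Male ob/ob mice, n = 10 per group, grouped by blood glucose and body weight. Daily gavage at 0.3, 1.0 or 3.0 mg/kg in soybean vehicle, with soybean vehicle controls and C57BL/6J controls. Body weight, cumulative food intake, LEE index, fat mass and lean mass recorded. Mean ± SEM, one-way ANOVA with Tukey test.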"}, "Mus musculus [7]": {"system": "Mus musculus", "assay": "Antiobesity activity in ob/ob mouse assessed as reduction in LEE index at 3 mg/kg administered daily via oral gavage for 31 days relative to vehicle-treated control", "type": "functional, organism-based", "summary_of_the_method": "as §2"}, "Mus musculus [8]": {"system": "Mus musculus", "assay": "Antiobesity activity in C57BL/6J DIO mouse assessed as reduction in weight gain at 3 mg/kg administered daily via oral gavage for 5 weeks relative to vehicle-treated control", "type": "functional", "design": "scale not given: the % may be the effect or the level left", "summary_of_the_method": "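Male C57BL/6J mice on high-fat diet, n = 8 per group, grouped by blood glucose and body weight. Daily oral gavage at 0.3, 1.0 or 3.0 mg/kg in soybean vehicle for 5 weeks. Vehicle groups were on normal diet and on high-fat diet.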"}, "Mus musculus [9]": {"system": "Mus musculus", "assay": "Hypoglycemic activity in ob/ob mouse assessed as decrease in free diet blood glucose levels administered daily via oral gavage for 28 days", "type": "functional, organism-based", "summary_of_the_method": "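Male ob/ob mice, n = 10 per group, daily gavage at 0.3, 1.0 or 3.0 mg/kg in soybean vehicle. Fasting and free-diet blood glucose and HbA1c measured.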"}, "Mus musculus [10]": {"system": "Mus musculus", "assay": "Hypolipidemic activity in ob/ob mouse assessed as decrease in plasma free fatty acid levels administered daily via oral gavage for 31 days", "type": "functional, organism-based"}, "Mus musculus [11]": {"system": "Mus musculus", "assay": "Hypolipidemic activity in ob/ob mouse assessed as decrease in plasma triglyceride levels administered daily via oral gavage for 31 days", "type": "functional, organism-based"}, "Mus musculus [12]": {"system": "Mus musculus", "assay": "Hypolipidemic activity in ob/ob mouse assessed as decrease in plasma LDL-C levels at 3 mg/kg administered daily via oral gavage for 31 days relative to vehicle-treated control", "type": "functional", "design": "scale not given: the % may be the effect or the level left"}, "Mus musculus [13]": {"system": "Mus musculus", "assay": "Hypolipidemic activity in ob/ob mouse assessed as decrease in liver LDL-C levels at 0.3 to 3 mg/kg administered daily via oral gavage for 31 days", "type": "functional, organism-based"}, "Mus musculus [14]": {"system": "Mus musculus", "assay": "Hypolipidemic activity in ob/ob mouse assessed as decrease in serum ALT levels at 0.3 to 3 mg/kg administered daily via oral gavage for 31 days", "type": "functional, organism-based"}, "Mus musculus [15]": {"system": "Mus musculus", "assay": "Antifibrotic activity in ob/ob mouse assessed as decrease in hepatic hydroxyproline levels at 3 mg/kg administered daily via oral gavage for 31 days", "type": "functional, organism-based"}, "Mus musculus [16]": {"system": "Mus musculus", "assay": "Antifibrotic activity in ob/ob mouse assessed as decrease in TGF-beta1 expression in liver at 3 mg/kg administered daily via oral gavage for 31 days by immunohistochemical staining-based microscopic method", "type": "functional, organism-based"}, "Lachnospiraceae": {"system": "Lachnospiraceae", "assay": "Increase in Lachnospiraceae levels in cecum of ob/ob mouse assessed as increase in level of gut butyrate at 3 mg/kg administered daily via oral gavage for 31 days by GC-MS analysis", "type": "functional, organism-based", "summary_of_the_method": "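Feces collected from ob/ob mice after 3.0 mg/kg gavage treatment; samples lyophilized, ground, 40 mg powder extracted with 1 mL MeOH, sonicated, centrifuged; supernatant analysed for short-chain fatty acids by GC-MS.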"}, "Prevotella": {"system": "Prevotella", "assay": "Decrease in Prevotella levels in cecum of ob/ob mouse at 3 mg/kg administered daily via oral gavage for 31 days by 16S rRNA gene high-throughput sequencing method", "type": "functional, organism-based", "summary_of_the_method": "(§3)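 Male ob/ob mice dosed daily by gavage at 1.0 or 3.0 mg/kg, compared with vehicle group. DNA extracted from about 150 mg caecum contents. 16S rRNA V3–V4 region amplified and sequenced on Illumina HiSeq PE250. Community compared by NMDS/MRPP; discriminant taxa identified by LEfSe.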"}, "Selenomonas": {"system": "Selenomonas", "assay": "Decrease in Selenomonas levels in cecum of ob/ob mouse at 3 mg/kg administered daily via oral gavage for 31 days by 16S rRNA gene high-throughput sequencing method", "type": "functional, organism-based", "summary_of_the_method": "as §3"}, "Mus musculus [17]": {"system": "Mus musculus", "assay": "Upregulation of Muc-1 mRNA expression in ob/ob mouse ileum at 3 mg/kg administered daily via oral gavage for 31 days by RNA-seq analysis", "type": "functional, organism-based"}, "Mus musculus [18]": {"system": "Mus musculus", "assay": "Upregulation of ZO-1 mRNA expression in ob/ob mouse ileum at 3 mg/kg administered daily via oral gavage for 31 days by RNA-seq analysis", "type": "functional, organism-based"}, "Mus musculus [19]": {"system": "Mus musculus", "assay": "Downregulation of Nos2 mRNA expression in ob/ob mouse ileum at 3 mg/kg administered daily via oral gavage for 31 days by RNA-seq analysis", "type": "functional, organism-based"}, "Mus musculus [20]": {"system": "Mus musculus", "assay": "Antiobesity activity in antibiotic-treated ob/ob mouse assessed as reduction in weight gain at 3 mg/kg administered daily via oral gavage for 3 weeks", "type": "functional, organism-based", "summary_of_the_method": "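Male ob/ob mice given drinking water with ampicillin (1 g/L), vancomycin and other antibiotics for three weeks. Groups of n = 8 were dosed at 3.0 mg/kg/day by mouth in soybean vehicle, alongside non-antibiotic ob/ob groups. Weight gain and food intake recorded.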"}, "Mus musculus [21]": {"system": "Mus musculus", "assay": "Hypolipidemic activity in antibiotic-treated ob/ob mouse assessed as decrease in plasma triglycerides levels at 3 mg/kg administered daily via oral gavage for 3 weeks", "type": "functional, organism-based", "summary_of_the_method": "(§4)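 Male ob/ob mice pretreated three weeks with ampicillin (1 g/L), vancomycin, neomycin, gentamycin and erythromycin. Groups of n = 8 given 3.0 mg/kg/day orally in soybean vehicle versus vehicle. Plasma and hepatic lipids, fasting glucose, OGTT (glucose 2 g/kg after overnight fast) and HbA1c measured.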"}, "Mus musculus [22]": {"system": "Mus musculus", "assay": "Hypolipidemic activity in antibiotic-treated ob/ob mouse assessed as decrease in plasma total cholesterol levels at 3 mg/kg administered daily via oral gavage for 3 weeks", "type": "functional, organism-based", "summary_of_the_method": "as §4"}},
  "note": "pIC50: −log10 of the molar value. Activity calls are given as the source filed them. The rule behind the calls is not given here.",
  "data": [
    {"smiles": "CC(C)=CCC/C(C)=C/CCC1=C[C@H](c2ccc(C(C)(C)C)cc2)OC1=O", "values": [
      {"measurement": "pIC50", "setting": "[1]", "result": 7.40},
      {"measurement": "Stability", "setting": "[2]", "result": "Stable"},
      {"measurement": "Activity", "setting": "Mus musculus [3]", "result": "Non-Toxic"},
      {"measurement": "AUC(0-t)", "setting": "[4]", "result": 274, "unit": "ng·h/mL"},
      {"measurement": "AUC(0-inf)", "setting": "[5]", "result": 280, "unit": "ng·h/mL"},
      {"measurement": "Activity", "setting": "Mus musculus [6]", "result": 68, "unit": "%"},
      {"measurement": "Activity", "setting": "Mus musculus [7]", "result": "Active"},
      {"measurement": "Activity", "setting": "Mus musculus [8]", "result": 25.4, "unit": "%"},
      {"measurement": "Activity", "setting": "Mus musculus [9]", "result": "Dose-dependent effect"},
      {"measurement": "Activity", "setting": "Mus musculus [10]", "result": "Dose-dependent effect"},
      {"measurement": "Activity", "setting": "Mus musculus [11]", "result": "Dose-dependent effect"},
      {"measurement": "Activity", "setting": "Mus musculus [12]", "result": 51, "unit": "%"},
      {"measurement": "Activity", "setting": "Mus musculus [13]", "result": "Active"},
      {"measurement": "Activity", "setting": "Mus musculus [14]", "result": "Active"},
      {"measurement": "Activity", "setting": "Mus musculus [15]", "result": "Active"},
      {"measurement": "Activity", "setting": "Mus musculus [16]", "result": "Active"},
      {"measurement": "Activity", "setting": "Lachnospiraceae", "result": "Active"},
      {"measurement": "Activity", "setting": "Prevotella", "result": "Active"},
      {"measurement": "Activity", "setting": "Selenomonas", "result": "Active"},
      {"measurement": "Activity", "setting": "Mus musculus [17]", "result": "Active"},
      {"measurement": "Activity", "setting": "Mus musculus [18]", "result": "Active"},
      {"measurement": "Activity", "setting": "Mus musculus [19]", "result": "Active"},
      {"measurement": "Activity", "setting": "Mus musculus [20]", "result": "Active"},
      {"measurement": "Activity", "setting": "Mus musculus [21]", "result": "Active"},
      {"measurement": "Activity", "setting": "Mus musculus [22]", "result": "inactive"}
    ]}
  ]
}
